The values that follow come from ChEMBL document CHEMBL1157593, “Structure-based design, synthesis, and biological studies of new anticancer norindenoisoquinoline topoisomerase I inhibitors” (2010).

Active and inactive are the calls of the source. The rule behind the calls is not given here.

In assay [1] the test system is HOP-62. The experiment in a line: Antiproliferative activity against human HOP62 cells. It counts as functional.
Assay [2] concerns UACC-62. In words: Antiproliferative activity against human UACC62 cells. It counts as functional.
The subject of assay [3] is SF-539. In words: Antiproliferative activity against human SF539 cells. The format is functional.
In assay [4] the test system is DU-145. The experiment in a line: Antiproliferative activity against human DU145 cells. It counts as functional.
Assay [5] has as its system OVCAR-3. In words: Antiproliferative activity against human OVCAR-3 cells. It counts as functional.
For assay [6], the target named is T1, DNA topoisomerase 1 (Homo sapiens) (UniProt P11387).
T1 sequence (whole entry): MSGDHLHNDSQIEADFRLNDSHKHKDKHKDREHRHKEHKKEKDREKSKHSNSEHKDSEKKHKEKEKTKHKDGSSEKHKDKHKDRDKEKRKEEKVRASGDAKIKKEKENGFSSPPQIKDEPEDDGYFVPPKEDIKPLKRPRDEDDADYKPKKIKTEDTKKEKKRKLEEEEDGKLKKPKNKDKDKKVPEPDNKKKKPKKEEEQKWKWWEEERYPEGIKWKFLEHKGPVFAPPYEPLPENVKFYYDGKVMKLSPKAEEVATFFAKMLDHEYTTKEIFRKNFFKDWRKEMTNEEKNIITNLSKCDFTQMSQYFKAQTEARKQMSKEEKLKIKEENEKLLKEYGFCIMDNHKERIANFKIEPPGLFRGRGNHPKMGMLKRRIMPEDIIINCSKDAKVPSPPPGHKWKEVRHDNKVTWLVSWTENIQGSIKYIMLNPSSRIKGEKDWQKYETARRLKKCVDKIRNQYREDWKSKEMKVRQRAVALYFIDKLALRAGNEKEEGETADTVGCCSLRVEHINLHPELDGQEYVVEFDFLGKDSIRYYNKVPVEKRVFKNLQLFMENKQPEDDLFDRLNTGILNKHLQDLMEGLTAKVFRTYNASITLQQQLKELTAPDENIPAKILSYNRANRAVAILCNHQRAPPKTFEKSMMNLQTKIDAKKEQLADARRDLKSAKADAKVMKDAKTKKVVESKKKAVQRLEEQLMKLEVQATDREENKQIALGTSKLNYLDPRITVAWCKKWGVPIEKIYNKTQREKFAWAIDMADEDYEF
The experiment in a line: Inhibition of human recombinant topoisomerase-1-mediated 117bp DNA oligonucleotide cleavage at 10 uM by PAGE. The method, boiled down: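 About 2 nM of it is incubated with recombinant Top1 in 10 mM Tris-HCl pH 7.5, 50 mM KCl, 5 mM MgCl2, 0.1 mM EDTA and 15 μg/mL BSA, with compound, for 20 min at 25 °C. Reactions are stopped with 0.5% SDS, run on 20% denaturing PAGE, and cleavage is scored semiquantitatively (0 to ++++) against 1 μM CPT.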

For assay [7], the system named is HCT-116. The experiment in a line: Antiproliferative activity against human HCT116 cells. The format is functional.
Assay [8] concerns MDA-MB-435. The experiment in a line: Antiproliferative activity against human MDA-MB-435 cells. It counts as functional.
In assay [9] the test system is SN12C. In words: Antiproliferative activity against human SN12C cells. The format is functional.
The test system of assay [10] is ACHN. In words: Antiproliferative activity against human ACHN cells. The format is functional.
The subject of assay [11] is CAKI-1. In words: Antiproliferative activity against human Caki1 cells. The format is functional.
Assay [12] concerns MOLT-4. The experiment in a line: Antiproliferative activity against human MOLT4 cells. It counts as functional.
Assay [13] deals with U-251. In words: Antiproliferative activity against human U251 cells. It counts as functional.
The subject of assay [14] is MCF7. In words: Antiproliferative activity against human MCF7 cells. It counts as functional.
The test system of assay [15] is IGROV-1. In words: Antiproliferative activity against human IGROV1 cells. It counts as functional.
Assay [16] deals with RPMI-8226. The experiment in a line: Antiproliferative activity against human RPMI8226 cells. The format is functional.
In assay [17] the test system is SF-295. In words: Antiproliferative activity against human SF295 cells. The format is functional.
The test system of assay [18] is HCC 2998. In words: Antiproliferative activity against human HCC2998 cells. It counts as functional.
For assay [19], the system named is COLO 205. In words: Antiproliferative activity against human COLO205 cells. It counts as functional.
In assay [20] the test system is SR. The experiment in a line: Antiproliferative activity against human SR cells. The format is functional.
The subject of assay [21] is CCRF-CEM. The experiment in a line: Antiproliferative activity against human CCRF-CEM cells. It counts as functional.
The test system of assay [22] is NCI-H460. The experiment in a line: Antiproliferative activity against human NCI-H460 cells. It counts as functional.

Regarding `COc1cc2cnc3c(c2cc1OC)Cc1c-3cc2c(c1CN(C)C)OCO2`, the GI50 (in general, the concentration giving 50% growth inhibition) is 6.7 µM in assay [1]; 12 µM in assay [2]; 14 µM in [3]; 1.6 µM in assay [4]; 1.4 µM in assay [5]; 1.5 µM in assay [7]. Further, the GI50 was found to be 16 µM in assay [8] and 13 µM in [9]. Further, the inhibition result in [6] is “Active”.

Take `COc1cc2cnc3c(c2cc1OC)Cc1c-3cc2c(c1CN1CCOCC1)OCO2`: the GI50 in [1] turned out to be 2.1 µM; in assay [2], 100 µM; in assay [3], 1.8 µM; in assay [4], 1.9 µM; in [5] it was 1.7 µM; in [7], 1.4 µM. For the same compound, the GI50 in assay [9] was 2.3 µM.

As to `COc1cc2cnc3c(c2cc1OC)Cc1c-3cc2c(c1CN1CCN(C)CC1)OCO2`, the inhibition entry in [6] is “Active”.

As to `COc1cc2c3c(n(C)c(=O)c2cc1OC)-c1cc2c(cc1C3=O)OCO2`, the GI50 in [1] is 1.3 µM; in [2], 4.2 µM; in assay [3] it was 41 µM; in assay [4] it was 37 µM; in [7], 35 µM; in assay [8], 96 µM. In [9], this compound displayed a GI50 of 68 µM. The inhibition entry in assay [6] is “Active”.

For the compound `COc1cc2cnc3c(c2cc1OC)Cc1cc2c(cc1-3)OCO2`, the GI50 is 0.072 µM in assay [1]; < 0.01 µM in assay [2]; < 0.01 µM in [3]; 0.028 µM in [4]; > 100 µM in assay [7]; < 0.01 µM in [8]. Further, the GI50 in [9] is > 100 µM. For the same compound, in assay [6], the inhibition result is “Active”.

As for `CC[C@@]1(O)C(=O)OCc2c1cc1n(c2=O)Cc2cc3ccccc3nc2-1` [CAMPTOTHECIN], the GI50 in [1] is 0.01 µM; in assay [2], 0.01 µM; in [3] it was 0.01 µM; in [4], 0.01 µM; in assay [7] it was 0.03 µM; in [8], 0.04 µM. For the same compound, in [9], it took 0.02 µM to inhibit growth by half (GI50).

Regarding `COc1cc2cnc3c(c2cc1OC)Cc1c-3cc2c(c1Cn1ccnc1)OCO2`, the GI50 stood at 0.28 µM in [10]; 0.35 µM in assay [1]; 0.21 µM in assay [2]; 0.28 µM in assay [3]; 0.26 µM in assay [4]; 0.29 µM in [11]. Moreover, the GI50 in [12] turned out to be 0.06 µM; in assay [13], 0.16 µM; in [14], 0.09 µM; in assay [5] it was 0.21 µM; in assay [15], 0.12 µM; in assay [16] it was 0.041 µM. The GI50 in assay [17] is 0.15 µM; in assay [7], 0.16 µM; in assay [9] it was 0.6 µM; in assay [18], 1.1 µM; in assay [19], 0.51 µM; in assay [20], 0.012 µM. In addition, the GI50 in assay [21] worked out at 0.037 µM; in assay [22], 0.13 µM. For the same compound, the inhibition entry in assay [6] was “Active”.

As to `COc1cc2cnc3c(c2cc1OC)Cc1c-3cc2c(c1CN(C)CCN(C)C)OCO2`, the GI50 in assay [1] is 1.5 µM; in [2], 0.73 µM; in assay [3], 11 µM; in assay [4] it was 3.4 µM; in assay [5], 7.4 µM; in assay [7], 1.9 µM. Also, the GI50 in assay [9] is > 100 µM. For the same compound, in assay [6], the inhibition result is “Active”.

Turning to `COc1cc2cnc3c(c2cc1OC)Cc1c-3cc2c(c1C)OCO2`, the GI50 in assay [1] is 7.3 µM; in assay [2], 0.7 µM; in assay [3], 4.6 µM; in assay [4], > 100 µM; in assay [5], 5.8 µM; in assay [7], 0.89 µM. Further, the GI50 in assay [8] and in assay [9] was > 100 µM throughout. Besides, the inhibition result in assay [6] was “Active”.

As to `COc1cc2cnc3c(c2cc1OC)Cc1c-3cc2c(c1CN1CCCC1)OCO2`, the GI50 was 1.2 µM in assay [1]; 6.7 µM in assay [2]; 1.9 µM in assay [3]; 0.73 µM in [4]; 0.73 µM in [5]; 0.64 µM in [7]. Also, the GI50 was 2.5 µM in assay [8] and 4.4 µM in assay [9]. Further, the inhibition result in assay [6] is “Active”.
